From ChEMBL document CHEMBL4118033, “Total Synthesis, Configuration Assignment, and Cytotoxic Activity Evaluation of Protulactone A” (J Nat Prod, 2017)
Activity calls are given as the source filed them. The rule behind the calls is not given here.

What was measured:
Assay type in all cases: functional, cell-based
HOP-62 = assay: Antiproliferative activity against human HOP62 cells at 10 uM incubated for 48 hrs by sulforhodamine B assay
Method in brief: (§1)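 Run by the NCI Developmental Therapeutics Program (Division of Cancer Treatment and Diagnosis) as part of the NCI60 human tumour cell line panel screen. Each compound was tested at a single dose of 10 μM. Results are reported as one-dose mean graphs.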

SF-268 = assay: Antiproliferative activity against human SF268 cells at 10 uM incubated for 48 hrs by sulforhodamine B assay; method in brief: as §1
UACC-62 = assay: Antiproliferative activity against human UACC62 cells at 10 uM incubated for 48 hrs by sulforhodamine B assay
Method in brief: (§2)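 Run by the NCI Developmental Therapeutics Program (Division of Cancer Treatment and Diagnosis) as part of the NCI60 human tumour cell line panel. Each compound was tested in vitro at a single dose of 10 μM, and the data are reported as one-dose mean graphs across the panel.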

U-251 = assay: Antiproliferative activity against human U251 cells at 10 uM incubated for 48 hrs by sulforhodamine B assay; method in brief: as §2
MCF7 = assay: Antiproliferative activity against human MCF7 cells at 10 uM incubated for 48 hrs by sulforhodamine B assay; method in brief: as §1
T47D = assay: Antiproliferative activity against human T47D cells at 10 uM incubated for 48 hrs by sulforhodamine B assay; method in brief: as §2
HCT-15 = assay: Antiproliferative activity against human HCT15 cells at 10 uM incubated for 48 hrs by sulforhodamine B assay; method in brief: as §1
HT-29 = assay: Antiproliferative activity against human HT-29 cells at 10 uM incubated for 48 hrs by sulforhodamine B assay; method in brief: as §1
NCI-H522 = assay: Antiproliferative activity against human NCI-H522 cells at 10 uM incubated for 48 hrs by sulforhodamine B assay; method in brief: as §1
NCI-H226 = assay: Antiproliferative activity against human NCI-H226 cells at 10 uM incubated for 48 hrs by sulforhodamine B assay; method in brief: as §1
BT-549 = assay: Antiproliferative activity against human BT549 cells at 10 uM incubated for 48 hrs by sulforhodamine B assay; method in brief: as §1
IGROV-1 = assay: Antiproliferative activity against human IGROV1 cells at 10 uM incubated for 48 hrs by sulforhodamine B assay; method in brief: as §1
UACC-257 = assay: Antiproliferative activity against human UACC257 cells at 10 uM incubated for 48 hrs by sulforhodamine B assay; method in brief: as §2
M14 = assay: Antiproliferative activity against human M14 cells at 10 uM incubated for 48 hrs by sulforhodamine B assay; method in brief: as §1
MOLT-4 = assay: Antiproliferative activity against human MOLT4 cells at 10 uM incubated for 48 hrs by sulforhodamine B assay; method in brief: as §1
OVCAR-4 = assay: Antiproliferative activity against human OVCAR4 cells at 10 uM incubated for 48 hrs by sulforhodamine B assay; method in brief: as §1
TK-10 = assay: Antiproliferative activity against human TK10 cells at 10 uM incubated for 48 hrs by sulforhodamine B assay; method in brief: as §2
A549 = assay: Antiproliferative activity against human A549/ATCC cells at 10 uM incubated for 48 hrs by sulforhodamine B assay; method in brief: as §1
LOX IMVI = assay: Antiproliferative activity against human LOXIMVI cells at 10 uM incubated for 48 hrs by sulforhodamine B assay; method in brief: as §1
ACHN = assay: Antiproliferative activity against human ACHN cells at 10 uM incubated for 48 hrs by sulforhodamine B assay; method in brief: as §1
SK-MEL-2 = assay: Antiproliferative activity against human SK-MEL-2 cells at 10 uM incubated for 48 hrs by sulforhodamine B assay; method in brief: as §1
NCI-H322M = assay: Antiproliferative activity against human NCI-H322M cells at 10 uM incubated for 48 hrs by sulforhodamine B assay; method in brief: as §1
OVCAR-5 = assay: Antiproliferative activity against human OVCAR5 cells at 10 uM incubated for 48 hrs by sulforhodamine B assay; method in brief: as §1
CCRF-CEM = assay: Antiproliferative activity against human CCRF-CEM cells at 10 uM incubated for 48 hrs by sulforhodamine B assay; method in brief: as §1
NCI-H23 = assay: Antiproliferative activity against human NCI-H23 cells at 10 uM incubated for 48 hrs by sulforhodamine B assay; method in brief: as §1
PC-3 = assay: Antiproliferative activity against human PC3 cells at 10 uM incubated for 48 hrs by sulforhodamine B assay; method in brief: as §1
RPMI-8226 = assay: Antiproliferative activity against human RPMI8226 cells at 10 uM incubated for 48 hrs by sulforhodamine B assay; method in brief: as §1
SR = assay: Antiproliferative activity against human SR cells at 10 uM incubated for 48 hrs by sulforhodamine B assay; method in brief: as §2
K562 = assay: Antiproliferative activity against human K562 cells at 10 uM incubated for 48 hrs by sulforhodamine B assay; method in brief: as §1
Hs-578T = assay: Antiproliferative activity against human Hs 578T cells at 10 uM incubated for 48 hrs by sulforhodamine B assay; method in brief: as §1
MDA-MB-231 = assay: Antiproliferative activity against human MDA-MB-231 cells at 10 uM incubated for 48 hrs by sulforhodamine B assay; method in brief: as §1
OVCAR-3 = assay: Antiproliferative activity against human OVCAR3 cells at 10 uM incubated for 48 hrs by sulforhodamine B assay; method in brief: as §1
HOP-92 = assay: Antiproliferative activity against human HOP92 cells at 10 uM incubated for 48 hrs by sulforhodamine B assay; method in brief: as §1
EKVX = assay: Antiproliferative activity against human EKVX cells at 10 uM incubated for 48 hrs by sulforhodamine B assay; method in brief: as §1
SW-620 = assay: Antiproliferative activity against human SW620 cells at 10 uM incubated for 48 hrs by sulforhodamine B assay; method in brief: as §2
Malme-3M = assay: Antiproliferative activity against human MALME-3M cells at 10 uM incubated for 48 hrs by sulforhodamine B assay; method in brief: as §1
786-0 = assay: Antiproliferative activity against human 786-0 cells at 10 uM incubated for 48 hrs by sulforhodamine B assay; method in brief: as §1
SK-MEL-5 = assay: Antiproliferative activity against human SK-MEL-5 cells at 10 uM incubated for 48 hrs by sulforhodamine B assay; method in brief: as §1
HCT-116 = assay: Antiproliferative activity against human HCT116 cells at 10 uM incubated for 48 hrs by sulforhodamine B assay; method in brief: as §1
SNB-75 = assay: Antiproliferative activity against human SNB75 cells at 10 uM incubated for 48 hrs by sulforhodamine B assay; method in brief: as §2
MDA-MB-435 = assay: Antiproliferative activity against human MDA-MB-435 cells at 10 uM incubated for 48 hrs by sulforhodamine B assay; method in brief: as §1
CAKI-1 = assay: Antiproliferative activity against human Caki1 cells at 10 uM incubated for 48 hrs by sulforhodamine B assay; method in brief: as §1
NCI-H460 = assay: Antiproliferative activity against human NCI-H460 cells at 10 uM incubated for 48 hrs by sulforhodamine B assay; method in brief: as §1
SK-MEL-28 = assay: Antiproliferative activity against human SK-MEL-28 cells at 10 uM incubated for 48 hrs by sulforhodamine B assay; method in brief: as §1
SF-539 = assay: Antiproliferative activity against human SF539 cells at 10 uM incubated for 48 hrs by sulforhodamine B assay; method in brief: as §1

O=C1C[C@H]2O[C@H]([C@@H](O)c3ccccc3)[C@H](O)[C@H]2O1
Activity (HOP-62): Active
Activity (SF-268): Active
Activity (UACC-62): Active
Activity (U-251): Active
Activity (MCF7): Active
Activity (T47D): Active
Activity (HCT-15): Active
Activity (HT-29): Active
Activity (NCI-H522): Active
Activity (NCI-H226): Active
Activity (BT-549): Active
Activity (IGROV-1): Active
Activity (UACC-257): Active
Activity (M14): Active
Activity (MOLT-4): Active
Activity (OVCAR-4): Active
Activity (TK-10): Active
Activity (A549): Active
Activity (LOX IMVI): Active
Activity (ACHN): Active
Activity (SK-MEL-2): Active
Activity (NCI-H322M): Active
Activity (OVCAR-5): Active
Activity (CCRF-CEM): Active
Activity (NCI-H23): Active
Activity (PC-3): Active
Activity (RPMI-8226): Active
Activity (SR): Active
Activity (K562): Active
Activity (Hs-578T): Active
Activity (MDA-MB-231): Active
Activity (OVCAR-3): Active
Activity (HOP-92): Active
Activity (EKVX): Active
Activity (SW-620): Active
Activity (Malme-3M): Active
Activity (786-0): Active
Activity (SK-MEL-5): Active
Activity (HCT-116): Active
Activity (SNB-75): Active
Activity (MDA-MB-435): Active
Activity (CAKI-1): Active
Activity (NCI-H460): Active
Activity (SK-MEL-28): Active
Activity (SF-539): Active

O=C(/C=C/c1ccccc1)O[C@H](c1ccccc1)[C@@H]1O[C@@H]2CC(=O)O[C@@H]2[C@H]1O
Activity (HOP-62): Active
Activity (SF-268): Active
Activity (UACC-62): Active
Activity (U-251): Active
Activity (MCF7): Active
Activity (T47D): Active
Activity (HCT-15): Active
Activity (HT-29): Active
Activity (NCI-H522): Active
Activity (NCI-H226): Active
Activity (BT-549): Active
Activity (IGROV-1): Active
Activity (UACC-257): Active
Activity (M14): Active
Activity (MOLT-4): Active
Activity (OVCAR-4): Active
Activity (TK-10): Active
Activity (A549): Active
Activity (LOX IMVI): Active
Activity (ACHN): Active
Activity (SK-MEL-2): Active
Activity (NCI-H322M): Active
Activity (OVCAR-5): Active
Activity (CCRF-CEM): Active
Activity (NCI-H23): Active
Activity (PC-3): Active
Activity (RPMI-8226): Active
Activity (SR): Active
Activity (K562): Active
Activity (Hs-578T): Active
Activity (MDA-MB-231): Active
Activity (OVCAR-3): Active
Activity (HOP-92): Active
Activity (EKVX): Active
Activity (SW-620): Active
Activity (Malme-3M): Active
Activity (786-0): Active
Activity (SK-MEL-5): Active
Activity (HCT-116): Active
Activity (SNB-75): Active
Activity (MDA-MB-435): Active
Activity (CAKI-1): Active
Activity (NCI-H460): Active
Activity (SK-MEL-28): Active
Activity (SF-539): Active

CC(=O)O[C@H](C)[C@H]1O[C@H]2CC(=O)O[C@H]2[C@@H]1O
Activity (HOP-62): inactive
Activity (SF-268): inactive
Activity (UACC-62): inactive
Activity (U-251): inactive
Activity (MCF7): inactive
Activity (T47D): inactive
Activity (HCT-15): inactive
Activity (HT-29): inactive
Activity (NCI-H522): inactive
Activity (NCI-H226): inactive
Activity (BT-549): inactive
Activity (IGROV-1): inactive
Activity (UACC-257): inactive
Activity (M14): inactive
Activity (MOLT-4): inactive
Activity (OVCAR-4): inactive
Activity (TK-10): inactive
Activity (A549): inactive
Activity (LOX IMVI): inactive
Activity (ACHN): inactive
Activity (SK-MEL-2): inactive
Activity (NCI-H322M): inactive
Activity (OVCAR-5): inactive
Activity (CCRF-CEM): inactive
Activity (NCI-H23): inactive
Activity (PC-3): inactive
Activity (RPMI-8226): inactive
Activity (SR): inactive
Activity (K562): inactive
Activity (Hs-578T): inactive
Activity (MDA-MB-231): inactive
Activity (OVCAR-3): inactive
Activity (HOP-92): inactive
Activity (EKVX): inactive
Activity (SW-620): inactive
Activity (Malme-3M): inactive
Activity (786-0): inactive
Activity (SK-MEL-5): inactive
Activity (HCT-116): inactive
Activity (SNB-75): inactive
Activity (MDA-MB-435): inactive
Activity (CAKI-1): inactive
Activity (NCI-H460): inactive
Activity (SK-MEL-28): inactive
Activity (SF-539): inactive

CC(=O)O[C@@H](C)[C@@H]1O[C@@H]2CC(=O)O[C@@H]2[C@H]1O
Activity (HOP-62): inactive
Activity (SF-268): inactive
Activity (UACC-62): inactive
Activity (U-251): inactive
Activity (MCF7): inactive
Activity (T47D): inactive
Activity (HCT-15): inactive
Activity (HT-29): inactive
Activity (NCI-H522): inactive
Activity (NCI-H226): inactive
Activity (BT-549): inactive
Activity (IGROV-1): inactive
Activity (UACC-257): inactive
Activity (M14): inactive
Activity (MOLT-4): inactive
Activity (OVCAR-4): inactive
Activity (TK-10): inactive
Activity (A549): inactive
Activity (LOX IMVI): inactive
Activity (ACHN): inactive
Activity (SK-MEL-2): inactive
Activity (NCI-H322M): inactive
Activity (OVCAR-5): inactive
Activity (CCRF-CEM): inactive
Activity (NCI-H23): inactive
Activity (PC-3): inactive
Activity (RPMI-8226): inactive
Activity (SR): inactive
Activity (K562): inactive
Activity (Hs-578T): inactive
Activity (MDA-MB-231): inactive
Activity (OVCAR-3): inactive
Activity (HOP-92): inactive
Activity (EKVX): inactive
Activity (SW-620): inactive
Activity (Malme-3M): inactive
Activity (786-0): inactive
Activity (SK-MEL-5): inactive
Activity (HCT-116): inactive
Activity (SNB-75): inactive
Activity (MDA-MB-435): inactive
Activity (CAKI-1): inactive
Activity (NCI-H460): inactive
Activity (SK-MEL-28): inactive
Activity (SF-539): inactive
